Experimental data from ChEMBL document CHEMBL4422632, “Design of Novel Inhibitors of Human Thymidine Phosphorylase: Synthesis, Enzyme Inhibition, in Vitro Toxicity, and Impact on Human Glioblastoma Cancer” (J Med Chem, 2019).
Activity calls are given as the source filed them. No cut-off for these calls is given here.

What was measured:
[1] = Cytotoxicity against mouse RAW264.7 cells assessed as cell viability at 50 uM after 72 hrs by MTT assay relative to control; assay type: cell-based; settings: read-out: Activity
How it was run: (§1)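 Cells kept in DMEM with 10% heat-inactivated FBS, 1% penicillin-streptomycin and 0.1% fungizone at 37 °C, 5% CO₂. U-87 MG seeded at 2 x 10^3 cells/well, RAW 264.7 at 5 x 10^2, adhered 24 h, then exposed 72 h. MTT: 1 mg/mL for 3 h, formazan in DMSO, A595. NRU: 25 μg/mL dye, 3 h, ethanol:acetic acid:water desorb. Untreated wells = 100%; three to five independent experiments in triplicate.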

[2] = Cytotoxicity against human U87MG cells assessed as cell viability at 25 uM after 72 hrs by MTT assay relative to control; assay type: cell-based, U-87MG ATCC; settings: read-out: Activity; how it was run: as §1
[3] = AUCt in CF1 mouse at 50 mg/kg, ip by non-compartmental analysis; assay type: ADME, organism-based; settings: in vivo
How it was run: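 Male CF1 mice received a single ip injection of 50 mg/kg in 0.9% saline; 3 animals per time point, killed 0.03, 0.08, 0.25, 0.5, 1 and 2 h after dosing; blood collected in heparin tubes.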

[4] = Cytotoxicity against human HaCaT cells assessed as cell viability at 50 uM after 72 hrs by neutral red uptake-based assay relative to control; settings: read-out: Activity
How it was run: (§2)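 Cells grown in DMEM with 10% FBS at 37 °C, 5% CO₂; seeded 2 x 10³ cells/well, adhered 24 h, then exposed 72 h. MTT: 1 mg/mL for 3 h, formazan in DMSO, absorbance 595 nm. NRU: neutral red 25 µg/mL in serum-free medium for 3 h, desorbed in ethanol:acetic acid:water. Viability as % of untreated control; mean ± SEM of three to five independent experiments in triplicate.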

[5] = Cytotoxicity against African green monkey Vero cells assessed as cell viability at 1000 uM after 72 hrs by neutral red uptake-based assay relative to control; settings: chlorocebus sabaeus, read-out: Activity; how it was run: as §2
[6] = system: U-87 MG; assay: Anti-angiogenic activity in tumor of human U87MG cells xenografted in nude BALB/c mouse assessed as reduction in VEGF staining at 50 mg/kg, ip administered for 14 days by immunohistochemistry; assay type: functional, organism-based; settings: U-87MG ATCC
How it was run: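 Male nude mice bearing subcutaneous right-flank xenografts of 5 x 10⁵ U-87 MG cells; dosing began at about 50 mm³ tumors, ip daily for 14 days. Tumors formalin-fixed, paraffin sections 3 µm; citrate pH 6 antigen retrieval at 95-98 °C; primary antibody overnight at 4 °C, HRP secondary, DAB. Positive area quantified by optical density at x200, 4 images per tumor; mean ± SEM, one-way ANOVA with Dunnett.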

[7] = Tmax in CF1 mouse at 50 mg/kg, ip by non-compartmental analysis; assay type: ADME, organism-based; settings: in vivo
[8] = Cytotoxicity against human HaCaT cells assessed as cell viability at 50 uM after 72 hrs by MTT assay relative to control; assay type: cell-based; settings: read-out: Activity; how it was run: as §2
[9] = Cytotoxicity against African green monkey Vero cells assessed as cell viability at 250 uM after 72 hrs by neutral red uptake-based assay relative to control; settings: chlorocebus sabaeus, read-out: Activity; how it was run: as §2
[10] = molecular target: Cytochrome P450 3A4 (Homo sapiens, UniProt P08684); assay: Inhibition of CYP3A4 in human liver microsomes by HPLC-MS/MS analysis; assay type: ADME
Sequence of Cytochrome P450 3A4 (P08684 whole entry): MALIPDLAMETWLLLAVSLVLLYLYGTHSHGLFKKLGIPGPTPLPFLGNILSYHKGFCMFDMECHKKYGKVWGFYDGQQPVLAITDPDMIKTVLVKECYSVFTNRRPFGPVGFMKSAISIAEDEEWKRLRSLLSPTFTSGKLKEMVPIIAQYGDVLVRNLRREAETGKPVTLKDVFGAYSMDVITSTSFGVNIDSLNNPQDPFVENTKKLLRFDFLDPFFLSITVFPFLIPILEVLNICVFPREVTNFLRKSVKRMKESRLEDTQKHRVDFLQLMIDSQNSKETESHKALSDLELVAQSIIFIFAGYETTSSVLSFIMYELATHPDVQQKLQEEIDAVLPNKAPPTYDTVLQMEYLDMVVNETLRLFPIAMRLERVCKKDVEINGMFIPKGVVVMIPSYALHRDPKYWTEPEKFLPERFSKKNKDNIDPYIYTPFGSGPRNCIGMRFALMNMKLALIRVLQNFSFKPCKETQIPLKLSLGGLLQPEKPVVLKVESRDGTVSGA

[11] = Half life in human liver S9 fraction at 2 uM up to 30 mins in presence of NADPH by HPLC-MS/MS analysis; assay type: ADME, subcellular
[12] = Cytotoxicity against human HepG2 cells assessed as cell viability at 100 uM after 72 hrs by MTT assay relative to control; assay type: cell-based; settings: read-out: Activity; how it was run: as §2
[13] = Cytotoxicity against mouse RAW264.7 cells assessed as cell viability at 1000 uM after 72 hrs by neutral red uptake-based assay relative to control; settings: read-out: Activity; how it was run: as §1
[14] = Cytotoxicity against mouse RAW264.7 cells assessed as cell viability at 1000 uM after 72 hrs by MTT assay relative to control; assay type: cell-based; settings: read-out: Activity; how it was run: as §1
[15] = Cytotoxicity against human U87MG cells assessed as cell viability at 250 uM after 72 hrs by MTT assay relative to control; assay type: cell-based, U-87MG ATCC; settings: read-out: Activity; how it was run: as §1
[16] = system: U-87 MG; assay: Antitumor activity against human U87MG cells xenografted in BALB/c nude mouse assessed as tumor growth inhibition 50 mg/kg/day, ip administered for 14 days; assay type: functional, organism-based; settings: U-87MG ATCC
How it was run: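 5 x 10⁵ U-87 MG cells implanted subcutaneously in right flank of male BALB/c nude mice; at about 50 mm³, randomized to saline or ip 50 mg/kg/day, with temozolomide 50 mg/kg/day in the combination arm, for 14 days. Relative tumor volume = volume on day / day 0; TGI on day 14 = [1 − RTV treated/RTV control] x 100. Two-way ANOVA with Bonferroni.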

[17] = Cytotoxicity against human U87MG cells assessed as cell viability at 500 uM after 72 hrs by MTT assay relative to control; assay type: cell-based, U-87MG ATCC; settings: read-out: Activity; how it was run: as §1
[18] = Cytotoxicity against African green monkey Vero cells assessed as cell viability at 500 uM after 72 hrs by MTT assay relative to control; assay type: cell-based; settings: chlorocebus sabaeus, read-out: Activity; how it was run: as §2
[19] = Cytotoxicity against human HepG2 cells assessed as cell viability at 500 uM after 72 hrs by neutral red uptake-based assay relative to control; settings: read-out: Activity; how it was run: as §2
[20] = molecular target: Cytochrome P450 2E1 (Homo sapiens, UniProt P05181); assay: Inhibition of CYP2E1 in human liver microsomes by HPLC-MS/MS analysis; assay type: ADME
Sequence of Cytochrome P450 2E1 (P05181 whole entry): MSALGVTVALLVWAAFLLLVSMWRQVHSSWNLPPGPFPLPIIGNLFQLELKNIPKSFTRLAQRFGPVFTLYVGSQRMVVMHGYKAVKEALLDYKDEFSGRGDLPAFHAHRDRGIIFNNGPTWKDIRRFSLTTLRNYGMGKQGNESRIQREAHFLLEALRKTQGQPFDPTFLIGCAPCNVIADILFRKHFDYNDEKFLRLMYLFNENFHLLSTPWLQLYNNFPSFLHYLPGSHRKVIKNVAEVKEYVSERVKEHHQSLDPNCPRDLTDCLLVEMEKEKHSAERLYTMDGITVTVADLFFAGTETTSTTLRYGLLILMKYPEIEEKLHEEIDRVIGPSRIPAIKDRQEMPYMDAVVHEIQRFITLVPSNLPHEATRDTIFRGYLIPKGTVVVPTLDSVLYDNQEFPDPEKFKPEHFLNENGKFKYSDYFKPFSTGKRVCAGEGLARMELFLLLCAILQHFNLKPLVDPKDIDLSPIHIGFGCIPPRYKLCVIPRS

[21] = Cytotoxicity against African green monkey Vero cells assessed as cell viability at 50 uM after 72 hrs by MTT assay relative to control; assay type: cell-based; settings: chlorocebus sabaeus, read-out: Activity; how it was run: as §2
[22] = Intrinsic clearance in human liver S9 fraction at 2 uM up to 30 mins in presence of NADPH by HPLC-MS/MS analysis; assay type: ADME, subcellular; settings: read-out: CLH
[23] = molecular target: Cytochrome P450 2C9 (Homo sapiens, UniProt P11712); assay: Inhibition of CYP2C9 in human liver microsomes by HPLC-MS/MS analysis; assay type: ADME
Sequence of Cytochrome P450 2C9 (P11712 whole entry): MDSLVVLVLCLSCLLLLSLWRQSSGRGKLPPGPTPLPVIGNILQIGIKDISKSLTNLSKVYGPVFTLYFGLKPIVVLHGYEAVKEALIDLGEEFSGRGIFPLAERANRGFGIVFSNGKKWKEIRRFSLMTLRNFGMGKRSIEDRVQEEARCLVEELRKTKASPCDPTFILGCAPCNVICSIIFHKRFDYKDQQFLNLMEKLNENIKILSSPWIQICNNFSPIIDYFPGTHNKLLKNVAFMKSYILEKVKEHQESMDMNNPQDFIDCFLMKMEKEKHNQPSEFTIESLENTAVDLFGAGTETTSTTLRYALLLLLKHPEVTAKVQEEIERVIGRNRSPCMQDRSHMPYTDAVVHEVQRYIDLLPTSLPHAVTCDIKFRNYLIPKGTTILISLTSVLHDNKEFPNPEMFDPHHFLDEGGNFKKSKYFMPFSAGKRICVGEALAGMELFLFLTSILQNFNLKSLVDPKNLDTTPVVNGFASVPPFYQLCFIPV

[24] = Cytotoxicity against African green monkey Vero cells assessed as cell viability at 25 uM after 72 hrs by neutral red uptake-based assay relative to control; settings: chlorocebus sabaeus, read-out: Activity; how it was run: as §2
[25] = Cytotoxicity against human U87MG cells assessed as cell viability at 250 uM after 72 hrs by neutral red uptake-based assay relative to control; set-up: species or system U-87MG ATCC; settings: read-out: Activity; how it was run: as §1
[26] = Cytotoxicity against human HaCaT cells assessed as cell viability at 100 uM after 72 hrs by MTT assay relative to control; assay type: cell-based; settings: read-out: Activity; how it was run: as §2
[27] = Cytotoxicity against African green monkey Vero cells assessed as cell viability at 500 uM after 72 hrs by neutral red uptake-based assay relative to control; settings: chlorocebus sabaeus, read-out: Activity; how it was run: as §2
[28] = Cytotoxicity against African green monkey Vero cells assessed as cell viability at 250 uM after 72 hrs by MTT assay relative to control; assay type: cell-based; settings: chlorocebus sabaeus, read-out: Activity; how it was run: as §2
[29] = Elimination rate constant in CF1 mouse at 50 mg/kg, ip by non-compartmental analysis; assay type: ADME, organism-based; settings: in vivo
[30] = system: U-87 MG; assay: In-vivo inhibition of cell proliferation in human U87MG cells xenografted in BALB/c nude mouse at 50 mg/kg, ip after 14 days by Ki-67b-staining based assay; assay type: functional, organism-based; settings: U-87MG ATCC
How it was run: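 Male BALB/c nude mice implanted subcutaneously with 5 x 10⁵ U-87 MG cells in the right flank. Treated IP at 50 mg/kg/day for 14 days, with saline controls, starting once tumors reached about 50 mm³. Tumors fixed in formaldehyde and cut at 3 µm. Citrate pH 6 antigen retrieval.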

- AUC(0-t) [3]: 16900 ng·h/mL
- Tmax [7]: 4.8 min
- IC50 [10]: > 100 µM
- half-life at 2 µM [11]: 28.1 min
- IC50 [20]: > 100 µM
- CLint scaled at 2 µM [22]: 13 mL/min/kg
- IC50 [23]: > 100 µM
- k el [29]: 0.000383 s⁻¹
SMILES: O=c1[nH]c(CNC(CO)CO)c(I)c(=O)[nH]1
- viability at 72 h, 50 µM [1]: 99%
- viability at 72 h, 25 µM [2]: 101%
- viability at 72 h, 50 µM [4]: 110%
- viability at 72 h, 1000 µM [5]: 72%
- Activity [6]: Active
- viability at 72 h, 50 µM [8]: 95%
- viability at 72 h, 250 µM [9]: 103%
- viability at 72 h, 100 µM [12]: 100%
- viability at 72 h, 1000 µM [13]: 48%
- viability at 72 h, 1000 µM [14]: 72%
- viability at 72 h, 250 µM [15]: 97%
- TGI [16]: Active
- viability at 72 h, 500 µM [17]: 89%
- viability at 72 h, 500 µM [18]: 84%
- viability at 72 h, 500 µM [19]: 96%
- viability at 72 h, 50 µM [21]: 97%
- viability at 72 h, 25 µM [24]: 108%
- viability at 72 h, 250 µM [25]: 98%
- viability at 72 h, 100 µM [26]: 98%
- viability at 72 h, 500 µM [27]: 90%
- viability at 72 h, 250 µM [28]: 95%
- inhibition [30]: inactive
